ChEMBL document CHEMBL1139952, “Cytotoxic Mannich bases of 6-(3-aryl-2-propenoyl)-2(3H)-benzoxazolones” (Eur J Med Chem, 2007)
Calls of active or inactive are those of the source. The calls are words filed in the database; no cut-off is given here.

What was measured:
Type in all cases: functional, cell-based
[1] = tested on: BV-173; experiment: Cytotoxicity against human BV173 cells after 72 hrs by MTT assay; settings: BV-173, 72 h
Method in brief: (§1)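 Suspension cultures (BV-173 pre-B-cell leukemia or K-562 chronic myeloid leukemia, from DSMZ) kept in log phase in RPMI-1640 with 10% FBS and 2 mM L-glutamine, 37 °C, humidified 5% CO2. Compounds dissolved in DMSO and diluted in RPMI-1640, final DMSO at most 0.5%. Exposure 72 h, MTT-dye reduction read-out. Six wells per concentration, experiments in triplicate, IC50 from concentration-response fits.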

[2] = tested on: K562; experiment: Cytotoxicity against human K562 cells after 72 hrs by MTT assay; settings: K562, 72 h; method in brief: as §1
[3] = tested on: BV-173; experiment: Induction of apoptosis in BV173 cells assessed as DNA fragmentation at 0.25 uM after 24hrs; settings: Homo sapiens, 2.5 uM, in the assay text read “2.5 uM” for “0.25 uM”
Method in brief: (§2)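 Apoptosis assay: exponentially growing BV-173 cells, 1 × 10⁶, exposed 24 h to compound or etoposide, with solvent-treated cells as controls. DNA was extracted from the cytosolic fraction and examined for fragmentation as laddering beside a DNA-laddering marker.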

[4] = tested on: BV-173; experiment: Induction of apoptosis in BV173 cells assessed as DNA fragmentation at 2.5 uM after 24hrs; settings: Homo sapiens; method in brief: as §2

## O=C(/C=C/c1ccccc1)c1ccc2[nH]c(=O)oc2c1
[1]
  IC50: 18.4 µM

## COc1cc([C@@H]2c3cc4c(cc3[C@@H](O[C@@H]3O[C@@H]5CO[C@@H](C)O[C@H]5[C@H](O)[C@H]3O)[C@H]3COC(=O)[C@H]23)OCO4)cc(OC)c1O [ETOPOSIDE]
[2]
  IC50: 3.1 µM
[1]
  IC50: 0.9 µM
[3]
  Activity: Active

## O=C(/C=C/c1ccccc1)c1ccc2c(c1)oc(=O)n2CN1CCSCC1
[2]
  IC50: 42.2 µM
[1]
  IC50: 7.9 µM

## COc1ccc(/C=C/C(=O)c2ccc3c(c2)oc(=O)n3CN2CCN(c3ccccc3OC)CC2)cc1
[4]
  Activity: Active
[2]
  IC50: 12.4 µM
[1]
  IC50: 5.4 µM

## COc1ccc(/C=C/C(=O)c2ccc3c(c2)oc(=O)n3CN2CCSCC2)cc1
[4]
  Activity: Active
[2]
  IC50: 21.2 µM
[1]
  IC50: 6.1 µM

## COc1ccc(/C=C/C(=O)c2ccc3c(c2)oc(=O)n3CN2CCN(Cc3ccccc3)CC2)cc1
[2]
  IC50: 24.2 µM
[1]
  IC50: 6.2 µM

## COc1ccc(/C=C/C(=O)c2ccc3c(c2)oc(=O)n3CN2CCCCC2)cc1
[1]
  IC50: 15.3 µM

## COc1ccc(/C=C/C(=O)c2ccc3c(c2)oc(=O)n3CN2CCOCC2)cc1
[2]
  IC50: 22.7 µM
[1]
  IC50: 4.7 µM

## O=C(/C=C/c1ccccc1)c1ccc2c(c1)oc(=O)n2CN1CCCCC1
[2]
  IC50: 38.3 µM
[1]
  IC50: 8.2 µM

## COc1ccc(/C=C/C(=O)c2ccc3c(c2)oc(=O)n3CN(C)C)cc1
[1]
  IC50: 17.7 µM

## COc1ccccc1N1CCN(Cn2c(=O)oc3cc(C(=O)/C=C/c4ccccc4)ccc32)CC1
[2]
  IC50: 30.1 µM
[1]
  IC50: 9.2 µM

## O=C(/C=C/c1ccccc1)c1ccc2c(c1)oc(=O)n2CN1CCN(Cc2ccccc2)CC1
[2]
  IC50: 29.5 µM
[1]
  IC50: 9.4 µM

## O=C(/C=C/c1ccccc1)c1ccc2c(c1)oc(=O)n2CN1CCOCC1
[2]
  IC50: 31.7 µM
[1]
  IC50: 7.4 µM

## CN(C)Cn1c(=O)oc2cc(C(=O)/C=C/c3ccccc3)ccc21
[2]
  IC50: 27.2 µM
[1]
  IC50: 6.6 µM

## COc1ccc(/C=C/C(=O)c2ccc3[nH]c(=O)oc3c2)cc1
[1]
  IC50: 9.2 µM
